Results on four compounds are retold here after ChEMBL document CHEMBL4813926, “Auyuittuqamides A-D, Cyclic Decapeptides from Sesquicillium microsporum RKAG 186 Isolated from Frobisher Bay Sediment” (J Nat Prod, 2021).

For experiment [1], the system named is Enterococcus faecium. Kind of experiment: Antimicrobial activity against vancomycin-resistant Enterococcus faecium EF379 up to 128 uM measured after 22 hrs by CLSI protocol based microbroth dilution assay. In kind it is functional, organism-based. The settings on record: dose microM <=128, time 22.0 hrs. The gist of the method:
(§1)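 CLSI broth microdilution in 96-well format. Growth inhibition was read as absorbance at 600 nm at time zero and after 22 h incubation at 37 °C.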

The test system of experiment [2] is Staphylococcus aureus. The experiment is described as follows: Antimicrobial activity against methicillin-resistant Staphylococcus aureus ATCC 33591 up to 128 uM measured after 22 hrs by CLSI protocol based microbroth dilution assay. The settings on record: dose microM <=128, time 22.0 hrs. In kind it is functional, organism-based. The gist of the method:
as §1

Experiment [3] relates to Pseudomonas aeruginosa. Kind of experiment: Antimicrobial activity against Pseudomonas aeruginosa ATCC 14210 up to 128 uM measured after 22 hrs by CLSI protocol based microbroth dilution assay. In kind it is functional, organism-based. The conditions noted are these: dose microM <=128, time 22.0 hrs. The gist of the method:
(§2)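 96-well microbroth dilution run to CLSI standards. OD 600 nm read at time zero and at the end, after 22 h incubation at 37 °C, to give growth inhibition.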

Experiment [4] relates to Candida albicans. Kind of experiment: Antifungal activity against Candida albicans ATCC 14035 up to 128 uM measured after 22 hrs by CLSI protocol based microbroth dilution assay. In kind it is functional, organism-based. The settings on record: dose microM <=128, time 22.0 hrs. The method in brief:
as §2

In experiment [5] the test system is Staphylococcus warneri. The experiment is described as follows: Antimicrobial activity against Staphylococcus warneri ATCC 17917 up to 128 uM measured after 22 hrs by CLSI protocol based microbroth dilution assay. In kind it is functional, organism-based. The conditions noted are these: dose microM <=128, time 22.0 hrs. The gist of the method: as §2
Experiment [6] is described as follows: Cytotoxicity against ER negative human HTB26 cells assessed as reduction in cell viability measured after 24 hrs by Alamar blue assay. It is filed as functional, cell-based. The conditions noted are these: HTB26, 24 h. The method in brief: (§3)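 Cells in 96-well culture plates, in triplicate. Viability taken 24 h after treatment with Alamar Blue redox dye. Fluorescence read at 560/12 nm excitation and 590 nm emission, at time zero and 4 h after dye addition.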

Experiment [7] concerns Keratinocyte. The experiment is described as follows: Cytotoxicity against human epidermal keratinocytes assessed as reduction in cell viability measured after 24 hrs by Alamar blue assay. In kind it is cell-based. The method in brief: as §3
The subject of experiment [8] is MCF7. The experiment is described as follows: Cytotoxicity against ER positive human MCF7 cells assessed as reduction in cell viability measured after 24 hrs by Alamar blue assay. It is filed as functional, cell-based. The conditions noted are these: MCF7, 24 h. The gist of the method: as §3

Structures are written as SMILES. The source made the active and inactive calls. The calls are words filed in the database; no cut-off is given here. Where a SMILES comes first, the peptide text is derived from it. [ ]: non-standard residue; d: D form. NMeF = CN[C@@H](Cc1ccccc1)C(=O)O; NMeT = CN[C@H](C(=O)O)[C@@H](C)O; NMeV = CN[C@H](C(=O)O)C(C)C

Take `CC[C@@H](C)[C@@H]1NC(=O)CNC(=O)[C@H](Cc2ccccc2)N(C)C(=O)[C@H](C(C)C)NC(=O)[C@H]([C@@H](C)O)N(C)C(=O)[C@H](CC(C)C)NC(=O)CNC(=O)[C@H](C(C)C)N(C)C(=O)[C@H](C(C)C)NC(=O)[C@H](CO)NC1=O`: the result in experiment [1], in experiment [2], in experiment [3], in experiment [4] and in experiment [5] was inactive. Moreover, the IC50 in experiment [6], in experiment [7] and in experiment [8] was more than 10 µM in each case.
Take `CC[C@H](C)[C@@H]1NC(=O)CNC(=O)[C@H](Cc2ccccc2)N(C)C(=O)[C@H]([C@@H](C)CC)NC(=O)[C@H]([C@@H](C)O)N(C)C(=O)[C@H](CC(C)C)NC(=O)CNC(=O)[C@H](C(C)C)N(C)C(=O)[C@H]([C@@H](C)CC)NC(=O)[C@H](CO)NC1=O` (cyclo(GISI[NMeV]GL[NMeT]I[NMeF])): the outcome in experiment [1], in experiment [2], in experiment [3], in experiment [4] and in experiment [5] was inactive. Further, the IC50 in experiment [6], in experiment [7] and in experiment [8] was more than 10 µM throughout.
As for `CC[C@H](C)[C@@H]1NC(=O)CNC(=O)[C@H](Cc2ccccc2)N(C)C(=O)[C@H]([C@@H](C)CC)NC(=O)[C@H]([C@@H](C)O)N(C)C(=O)[C@H](CC(C)C)NC(=O)CNC(=O)[C@H](C(C)C)N(C)C(=O)[C@H](C(C)C)NC(=O)[C@H](CO)NC1=O` (cyclo(GISV[NMeV]GL[NMeT]I[NMeF])), the result in experiment [1], in experiment [2], in experiment [3], in experiment [4] and in experiment [5] was inactive. Moreover, the IC50 in experiment [6], in experiment [7] and in experiment [8] was more than 10 µM in each case.
In the case of `CC(C)C[C@@H]1NC(=O)CNC(=O)[C@H](C(C)C)N(C)C(=O)[C@H](C(C)C)NC(=O)[C@H](CO)NC(=O)[C@H](C(C)C)NC(=O)CNC(=O)[C@H](Cc2ccccc2)N(C)C(=O)[C@H](C(C)C)NC(=O)[C@H]([C@@H](C)O)N(C)C1=O` (cyclo(GL[NMeT]V[NMeF]GVSV[NMeV])), the result in experiment [1], in experiment [2], in experiment [3], in experiment [4] and in experiment [5] was inactive. The IC50 in experiment [6], in experiment [7] and in experiment [8] was more than 10 µM each time.
